The record followed here is ChEMBL document CHEMBL3992522, “Antileishmanial Activity of Pyrazolopyridine Derivatives and Their Potential as an Adjunct Therapy with Miltefosine” (J Med Chem, 2017).

Series [1] has as its system Leishmania donovani. The experiment in a line: Antileishmanial activity against Leishmania donovani MHOM/IN/80/DD8 promastigote forms harboring luciferase gene at 25 uM after 72 hrs by Steady-Glo reagent based luminescence assay relative to control. The class given is functional. As to conditions: MHOM/IN/80/DD8, 72 h, read-out: GI. An outline of the steps: (§1)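 Exponential-phase Dd8-Luc promastigotes at 1×10^6/mL in M199 with 10% FBS, 24 °C, given 50 and 25 µM for 72 h. Vehicle 0.1% DMSO. Steady-Glo added 1:1, luminescence (RLU) read. IC50 from four-parameter Hill regression, derived only where inhibition exceeded 90%. Means of at least three independent experiments.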

Series [2] deals with Leishmania donovani. In words: Antileishmanial activity against Leishmania donovani MHOM/IN/80/DD8 promastigote forms harboring luciferase gene at 50 uM after 72 hrs by Steady-Glo reagent based luminescence assay relative to control. It is filed as functional. Conditions: MHOM/IN/80/DD8, 72 h, read-out: GI. An outline of the steps: as §1
For series [3], the system named is Leishmania donovani. In words: Antileishmanial activity against Leishmania donovani MHOM/IN/80/DD8 amastigote forms harboring luciferase gene infected in mouse J774 cells at 25 uM after 72 hrs by Steady-Glo reagent based luminescence assay relative to control. It is filed as functional. Conditions: MHOM/IN/80/DD8, J774, 72 h, read-out: GI. A digest of the protocol: (§2)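 Stationary-phase luciferase-expressing Dd8 promastigotes infected into J774 macrophages (4×10^4/mL seeded, 24 h, 37 °C, 5% CO2) at 1:8 macrophage:parasite for 24 h. Non-internalised parasites washed off. Compounds added at 50 and 25 µM in RPMI/10% FBS for 72 h. Lysis with Steady-Glo luciferin reagent plus PBS, luminescence read. Inhibition relative to untreated infected controls.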

Series [4] has as its system Leishmania donovani. The experiment in a line: Antileishmanial activity against Leishmania donovani MHOM/IN/80/DD8 amastigote forms harboring luciferase gene infected in mouse J774 cells at 50 uM after 72 hrs by Steady-Glo reagent based luminescence assay relative to control. It is filed as functional. As to conditions: MHOM/IN/80/DD8, J774, 72 h, read-out: GI. An outline of the steps: as §2

Series [5] has as its system Leishmania donovani. The experiment in a line: Antileishmanial activity against Leishmania donovani MHOM/IN/80/DD8 amastigote forms harboring luciferase gene infected in mouse J774 cells after 72 hrs by Steady-Glo reagent based luminescence assay. It is filed as functional, cell-based. Conditions: MHOM/IN/80/DD8, J774, 72 h.
A short description of series [6]: Cytotoxicity against mouse J774 cells assessed as reduction in cell viability after 72 hrs by MTT assay. It is filed as cell-based. A digest of the protocol: (§3)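 Vero and J774 cells seeded at 1×10^5 per well for 24 h, then exposed 72 h to seven two-fold dilutions from 500 to 7.81 μM. MTT solution (5 mg/mL stock) added for 2 h at 37 °C, formazan dissolved in DMSO and read at 540 nm. CC50 derived by the Huber and Koella method.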

Series [7] in a line: Cytotoxicity against African green monkey Vero cells assessed as reduction in cell viability after 72 hrs by MTT assay. As to conditions: chlorocebus sabaeus. It is filed as cell-based. An outline of the steps:
as §3

Series [8] is described as follows: Selectivity index, ratio of CC50 for mouse J774 cells to IC50 for Leishmania donovani MHOM/IN/80/DD8 amastigote forms infected in mouse J774 cells. The class given is toxicity, cell-based. As to conditions: read-out: Ratio CC50/IC50. An outline of the steps: (§4)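 CC50: Vero or J774 cells (1×10^5/well) exposed 72 h to seven two-fold dilutions, 500–7.81 μM; MTT 2 h at 37 °C, formazan in DMSO read at 540 nm. IC50: luciferase-expressing Dd8 amastigotes in J774 macrophages (1:8), 72 h, luminescence, four-parameter Hill fit. SI = CC50/IC50, IC50 mean of three experiments.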

A short description of series [9]: Selectivity index, ratio of CC50 for African green monkey Vero cells to IC50 for Leishmania donovani MHOM/IN/80/DD8 amastigote forms infected in mouse J774 cells. Conditions: read-out: Ratio CC50/IC50. It is filed as toxicity, cell-based. An outline of the steps: as §4
Series [10] has as its system Leishmania donovani. The experiment in a line: Antileishmanial activity against Leishmania donovani amastigote forms infected in Balb/c mouse assessed as inhibition of parasitic burden in liver at 5 mg/kg, po administered for 5 consecutive days measured on day 7 post last treatment by Giemsa staining based assay relative to control. The class given is functional. Conditions: 168 h.

Series [11] deals with Leishmania donovani. In words: Antileishmanial activity against Leishmania donovani amastigote forms infected in Balb/c mouse assessed as inhibition of parasitic burden in spleen at 5 mg/kg, po administered for 5 consecutive days measured on day 7 post last treatment by Giemsa staining based assay relative to control. It is filed as functional. As to conditions: 168 h.
Series [12] concerns Mus musculus. The experiment in a line: Decrease in TGFbeta level in Balb/c mouse splenocytes infected with Leishmania donovani amastigote forms at 25 mg/kg, po administered for 5 consecutive days measured on day 4 post last treatment by sandwich ELISA relative to control. The class given is functional. As to conditions: 96 h.
Series [13] concerns Mus musculus. In words: Increase in IFNgamma level in Balb/c mouse splenocytes infected with Leishmania donovani amastigote forms at 25 mg/kg, po administered for 5 consecutive days measured on day 4 post last treatment by sandwich ELISA relative to control. It is filed as functional.
Series [14] has as its system Mus musculus. The experiment in a line: Increase in TNFalpha level in Balb/c mouse splenocytes infected with Leishmania donovani amastigote forms at 25 mg/kg, po administered for 5 consecutive days measured on day 4 post last treatment by sandwich ELISA relative to control. It is filed as functional.
Series [15] deals with Mus musculus. In words: Increase in IL-12 level in Balb/c mouse splenocytes infected with Leishmania donovani amastigote forms at 25 mg/kg, po administered for 5 consecutive days measured on day 4 post last treatment by sandwich ELISA relative to control. It is filed as functional.
Series [16] has as its system Mus musculus. The experiment in a line: Increase in IFNgamma level in Balb/c mouse splenocytes infected with Leishmania donovani amastigote forms at 25 mg/kg, po administered for 5 consecutive days measured on day 7 post last treatment by sandwich ELISA relative to control. The class given is functional.
In series [17] the test system is Mus musculus. In words: Increase in TNFalpha level in Balb/c mouse splenocytes infected with Leishmania donovani amastigote forms at 25 mg/kg, po administered for 5 consecutive days measured on day 7 post last treatment by sandwich ELISA relative to control. It is filed as functional.
The test system of series [18] is Mus musculus. The experiment in a line: Increase in IL-12 level in Balb/c mouse splenocytes infected with Leishmania donovani amastigote forms at 25 mg/kg, po administered for 5 consecutive days measured on day 7 post last treatment by sandwich ELISA relative to control. The class given is functional.
Series [19] relates to Mus musculus. In words: Decrease in IL-10 level in Balb/c mouse splenocytes infected with Leishmania donovani amastigote forms at 25 mg/kg, po administered for 5 consecutive days measured on day 4 post last treatment by sandwich ELISA relative to control. It is filed as functional. Conditions: 96 h.
The test system of series [20] is Mus musculus. The experiment in a line: Decrease in TGFbeta level in Balb/c mouse splenocytes infected with Leishmania donovani amastigote forms at 25 mg/kg, po administered for 5 consecutive days measured on day 7 post last treatment by sandwich ELISA relative to control. The class given is functional. Conditions: 168 h.
Series [21] deals with Mus musculus. In words: Decrease in IL-10 level in Balb/c mouse splenocytes infected with Leishmania donovani amastigote forms at 25 mg/kg, po administered for 5 consecutive days measured on day 7 post last treatment by sandwich ELISA relative to control. It is filed as functional. As to conditions: 168 h.
In series [22] the test system is Mus musculus. The experiment in a line: Increase in iNOS-mediated NO generation in Balb/c mouse splenocytes infected with Leishmania donovani amastigote forms at 25 mg/kg, po for 5 consecutive days measured on day 4 post last treatment followed by soluble Leishmania donovani promastigote antigen-stimulation for 72 hrs by Griess assay relative to control. It is filed as functional.

The test system of series [23] is Mus musculus. In words: Increase in iNOS-mediated NO generation in Balb/c mouse splenocytes infected with Leishmania donovani amastigote forms at 5 mg/kg, po for 5 consecutive days measured on day 4 and 7 post last treatment followed by soluble Leishmania donovani promastigote antigen-stimulation for 72 hrs by Griess assay relative to control. It is filed as functional. An outline of the steps: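 Splenocytes from treated infected BALB/c mice (5-day regimen, i.p. test compound, oral miltefosine; n = 5) isolated day 4 and day 7 post-treatment. Cultured in phenol red-free RPMI 1640 with 5 μg/mL SLA for 72 h at 37 °C, 5% CO2. Supernatant nitrite measured by Griess assay at 540 nm against a sodium nitrite standard curve.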

Molecules are shown by their SMILES.

As for `CCCCCCCCCCCCCCCCOP(=O)([O-])OCC[N+](C)(C)C` [MILTEFOSINE], the inhibition of growth at 25 µM in the series on Leishmania donovani [1] turned out to be 100%; with Leishmania donovani [3], 99.8%. Further, the inhibition of growth at 50 µM with Leishmania donovani [2] and with Leishmania donovani [4] was 100% each time. For the same molecule, the IC50 in the series on Leishmania donovani [5] came out at 9.46 µM. Besides, the figures for the CC50 at 72 h in [6] and in series [7] were 55.7 µM and 50.8 µM, respectively. Besides, the selectivity ratio in [8] stood at 5.8; in series [9] it was 5.3. Further, the inhibition in vivo at 5 mg/kg was above 75% in the series with Leishmania donovani [10] and above 61% in the series on Leishmania donovani [11]. The inhibition in vivo at 25 mg/kg came out at 87.5% with Mus musculus [12], 88.7% in the series with Mus musculus [19], 94.6% with Mus musculus [20] and 92.9% in the series with Mus musculus [21]. The “fold change (FC)” value is given as 9.1 in the series on Mus musculus [13]; 6.5 with Mus musculus [14]; 12.9 with Mus musculus [15]; 8.1 with Mus musculus [16]; 5.3 in the series on Mus musculus [17]; 9.5 in the series with Mus musculus [18]. Besides, the “fold change (FC)” value in the series with Mus musculus [22] is given as 7.4; with Mus musculus [23], 4.3.
